“Also recorded” adds a separate entry of the source. Read-outs that look alike come from different tables or passages of the source.
Columns and labels:
[1] = tested on: L. donovani promastigotes; experiment: Primary screening against L. donovani promastigotes; assay type: cell-based; conditions: Leishmania donovani, 48 h, read-out: % inhibition (48 h)
Method in brief: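 Promastigotes at 2 × 10^6 cells per mL in RPMI at 26 °C were given test compound at 100 μM, with DMSO (0.2%) as solvent, an amphotericin B reference and a medium-only control. Viability was read by MTT and expressed as % inhibition.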

[2] = tested on: L. donovani promastigotes; experiment: IC50 from dose-dependent anti-promastigote activity; assay type: cell-based, Leishmania donovani; conditions: 72 h, read-out: IC50 against L. donovani promastigotes
Method in brief: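 Log-phase promastigotes (26 °C, M199 with 10% heat-inactivated FBS) were exposed to graded concentrations of test compound, and viability was read by MTT. Percentage viability was calculated as treated/untreated mean × 100. IC50 was extrapolated from the % viability versus concentration plot, from triplicate experiments as mean ± SEM.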

Cytotoxicity assay = assay type: cell-based, human; conditions: human, THP-1 human monocytic cells, pH 7.4, Log CC50, THP-1 human monocytic cells, 72 h, MTT
Method in brief: (§1)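 THP-1 cells in RPMI with 10% FBS were seeded at 1 × 10^6 cells per mL and held 24 h at 37 °C in humidified CO2. Medium was then replaced with test compound or standard at 100, 50, 25, 12.5 and 6.25 μM for 72 h. Viability was read by MTT (0.5 mg mL−1, 4 h, 37 °C), with formazan dissolved in DMSO and absorbance at 570 nm.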

[3] = tested on: THP-1 human monocytic cells; experiment: Cytotoxicity assay; assay type: cell-based; conditions: for Log CC50 / CC50: THP-1 human monocytic cells, 72 h, MTT; for CC50: unit printed in Table 5 only
Method in brief: as §1

[4] = tested on: intracellular L. donovani amastigotes; experiment: Intracellular amastigotes assay in infected macrophages; assay type: cell-based, Leishmania donovani; conditions: for Percentage Reductions (%) in intracellular amastigotes: 72 h; for SI (selectivity index): CC50 (THP-1) / IC50 (intracellular amastigotes)
Method in brief: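 Macrophages (5 × 10^4 per chamber) adhered 2 h at 37 °C in 5% CO2, were washed with serum-free RPMI, then infected overnight with metacyclic L. donovani at 10:1 in complete RPMI 1640. Free promastigotes were washed off after 24 h, and test compound was added in duplicate for 72 h at 37 °C in 5% CO2. Giemsa-stained amastigotes per 100 macrophages were counted and expressed as a percentage of the untreated control mean.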

papain = target: T1, papain (Carica papaya, UniProt P00784); experiment: In vitro cysteine protease inhibition assay; assay type: biochemical
T1 sequence (P00784 134-345): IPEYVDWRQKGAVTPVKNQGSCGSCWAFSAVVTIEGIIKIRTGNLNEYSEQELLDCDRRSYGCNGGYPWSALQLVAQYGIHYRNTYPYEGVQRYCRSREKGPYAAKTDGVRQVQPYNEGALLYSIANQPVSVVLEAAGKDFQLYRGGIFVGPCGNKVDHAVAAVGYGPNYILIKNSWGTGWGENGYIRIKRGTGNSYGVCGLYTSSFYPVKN
Method in brief: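 Papain was run in activation buffer of sodium acetate (pH 5.5), 8 mM DTT and 4 mM EDTA, with papain […], 10 μM Bz-Arg-AMC and inhibitor at 0–32 μM (dissolved in DMSO). AMC release was followed by fluorescence (excitation 345 nm, emission 440 nm) for 120 min. IC50 came from the straight-line fit of % residual activity versus log[inhibitor].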

[5] = tested on: L. donovani promastigotes; experiment: Cellular morphological alteration of promastigotes; assay type: cell-based, Leishmania donovani; conditions: 48 hours, contrast microscope 40× objective
Method in brief: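 Exponential-phase promastigotes (grown at 26 °C in M199 with 10% heat-inactivated FBS) at 2 × 10^6 cells per mL were incubated without or with test compound or reference drug at 1 μM for 48 h. Cell shape was examined by contrast/light microscopy (40× objective) at 0 and 48 h and scored for programmed-cell-death-type morphology.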

SARS-CoV-2 3CL protease = conditions: read-out: IC50 against SARS-CoV-2 3CL protease; cited from earlier work
L. donovani = conditions: read-out: IC50 against L. donovani; ref Ahmed H. E. Hassan and his team; cited from earlier work
[6] = preliminary cytotoxicity assessments; ref Ahmed H. E. Hassan and his team; cited from earlier work
[7] = serial dilutions starting at 25 μM, MTT

CC/C(=C\c1ccc(OCC(=O)NC(Cc2ccccc2)C(=O)N2CCOCC2)cc1)[N+](=O)[O-] (stereo not drawn) [14a, (E)-N-(1-Morpholino-1-oxo-3-phenylpropan-2-yl)-2-(4-(2-nitrobut-1-en-1-yl)phenoxy)acetamide]
inhibition at 100 µM [1]: 84.8%
IC50 ([2]; Leishmania donovani): 11.9 µM
CC50 at 72 h (Cytotoxicity assay): 28.7 µM
cytotoxicity to mammalian macrophages ([3]; even at a concentration of 28 μM): negligible cytotoxicity; also recorded: insignificant cytotoxicity
Percentage Reductions (%) in intracellular amastigotes ([4]; 3.125 μM): 37.2%
Percentage Reductions (%) in intracellular amastigotes ([4]; 6.25 μM): 44.1%
Percentage Reductions (%) in intracellular amastigotes ([4]; 12.5 μM): 57.5%
SI (selectivity index) [4]: 3.55
IC50 (papain): 9.63 ± 0.28 µM
morphological changes of treated promastigotes [5]: notable morphological alterations

CC/C(=C\c1ccc(OCC(=O)N[C@@H](Cc2ccccc2)C(=O)NCC(=O)OC)cc1)[N+](=O)[O-] [14i, Methyl (E)-(2-(4-(2-nitrobut-1-en-1-yl)phenoxy)acetyl)phenylalanylglycinate]
inhibition at 100 µM [1]: 84.5%
IC50 ([2]; Leishmania donovani): 5.3 µM
CC50 at 72 h (Cytotoxicity assay): 5.15 µM

CC/C(=C\c1ccc(OCC(=O)N[C@@H](Cc2c[nH]c3ccccc23)C(=O)N[C@@H](C)C(=O)OC)cc1)[N+](=O)[O-] [14j, Methyl (E)-(2-(4-(2-nitrobut-1-en-1-yl)phenoxy)acetyl)tryptophylalaninate]
inhibition at 100 µM [1]: 65.5%

CC/C(=C\c1ccc(OCC(=O)N[C@@H](Cc2ccccc2)C(=O)N[C@@H](C)C(=O)OC)cc1)[N+](=O)[O-] [14k, Methyl (E)-(2-(4-(2-nitrobut-1-en-1-yl)phenoxy)acetyl)phenylalanylalaninate]
inhibition at 100 µM [1]: 54.8%

C[C@@H]1[C@H](O)[C@@H](C)/C=C/C=C/C=C/C=C/C=C/C=C/C=C/[C@H](O[C@@H]2O[C@H](C)[C@@H](O)[C@H](N)[C@@H]2O)C[C@@H]2O[C@](O)(C[C@@H](O)C[C@@H](O)[C@H](O)CC[C@@H](O)C[C@@H](O)CC(=O)O[C@H]1C)C[C@H](O)[C@H]2C(=O)O [AmphoB, Amphotericin B, reference compound]
inhibition at 100 µM [1]: 78.5%
IC50 ([2]; Leishmania donovani): 3.07 µM
Percentage Reductions (%) in intracellular amastigotes ([4]; 3.125 μM): 52.3%
Percentage Reductions (%) in intracellular amastigotes ([4]; 6.25 μM): 63.2%
Percentage Reductions (%) in intracellular amastigotes ([4]; 12.5 μM): 85.5%
SI (selectivity index) [4]: 3.48

O=[N+]([O-])C=Cc1ccc([N+](=O)[O-])cc1 [compound 2, 4-nitro-β-nitrostyrene]
IC50 (SARS-CoV-2 3CL protease): 0.73 µM

CCCCCCCC/C=C\CCCCCCCCCCCCOP(=O)([O-])OCC[N+](C)(C)C [erufosine]
IC50 (L. donovani): 9.8 µM
CC50 [6]: 19.4 µM

(E)-1-(2-(Morpholine-4-carbonyl)pyrrolidin-1-yl)-2-(4-(2-nitrobut-1-en-1-yl)phenoxy) ethan-1-one [14b]
IC50 [2, 7]: 16.8 µM
Log CC50 [3]: 0.7734
CC50 [3]: 5.93 µM

(E)-2-(4-(2-Nitrobut-1-en-1-yl)phenoxy)-1-(2-(thiomorpholine-4-carbonyl)pyrrolidin-1-yl)ethan-1-one [14d]
IC50 [2, 7]: 7.56 µM
Log CC50 [3]: 0.5025
CC50 [3]: 3.18 µM

(E)-2-(4-(2-Nitrobut-1-en-1-yl)phenoxy)-N-(1-oxo-3-phenyl-1-thiomorpholinopropan-2-yl)acetamide [14c]
IC50 [2, 7]: 7.24 µM
Log CC50 [3]: 0.5684
CC50 [3]: 3.7 µM

Methyl (E)-(2-(1H-indol-3-yl)-2-(2-(4-(2-nitrobut-1-en-1-yl)phenoxy)acetamido)acetyl)valinate [14h]
IC50 [2, 7]: 10 µM
Log CC50 [3]: 1.109
CC50 [3]: 12.9 µM
